Test [1] can be described thus: inhibitors of TNFa-induced NFkB p65 translocation, primary screen, imaging, HUVEC, MLSMR starter and 10KST1 sets (AID 438;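 active = inhibition above 20% together with a positive visual image hit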;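 also: compound added about 3h40 before a 20 min TNFalpha stimulation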;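 as to inhibition: signal is the nuclear over cytoplasmic p65 intensity ratio per well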). Conditions: HUVEC TNFa-induced p65 nuclear translocation; cell count: measured here: nuclei count (cytotoxicity indicator), at 2.08 µM; inhibition: at 2 µM, stronger effect = higher value, 0% TNFa-plus-vehicle, 100% no-TNFa wells.
Test [2] is described as follows: endothelial E-selectin expression blockers – imaging, HUVEC, immunofluorescence, MLSMR starter and 10KST1 sets, primary screen (AID 487;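 active = visually confirmed hit in the image check and inhibition above 20%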;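 as to inhibition: signal is fraction of cell area covered by stained E-selectin grains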;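 as to nuclei count: 100% = median nuclei count of all wells on the same plate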). As to conditions: HUVEC TNFalpha-induced E-selectin immunofluorescence imaging, at 2 µM; inhibition: stronger effect = higher value; nuclei count: measured here: cell number, toxicity.
Test [3] can be described thus: Primary imaging screen for DUSP6 inhibitors that restore phospho-Erk in transfected HeLa cells, chemical complementation (AID 609;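 active = compounds giving at least 50% inhibition in the cell-based MKP-3 phosphatase rescue imaging test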;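 as to inhibition: phospho-Erk level distribution per well compared with pooled transfected vehicle control wells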). Conditions: HeLa MKP-3 transfected, phospho-Erk imaging KS statistic, at 10 µM, cells stimulated with TPA for 15 min.
Test [4] deals with Dual specificity protein phosphatase 6 (Homo sapiens) (UniProt Q16828). Described as above. Conditions: HeLa MKP-3 transfected, phospho-Erk imaging KS statistic; at 10 µM; stronger effect = higher value; cells stimulated with TPA for 15 min.
Dual specificity protein phosphatase 6 (Homo sapiens), sequence (Q16828 whole entry, looked up): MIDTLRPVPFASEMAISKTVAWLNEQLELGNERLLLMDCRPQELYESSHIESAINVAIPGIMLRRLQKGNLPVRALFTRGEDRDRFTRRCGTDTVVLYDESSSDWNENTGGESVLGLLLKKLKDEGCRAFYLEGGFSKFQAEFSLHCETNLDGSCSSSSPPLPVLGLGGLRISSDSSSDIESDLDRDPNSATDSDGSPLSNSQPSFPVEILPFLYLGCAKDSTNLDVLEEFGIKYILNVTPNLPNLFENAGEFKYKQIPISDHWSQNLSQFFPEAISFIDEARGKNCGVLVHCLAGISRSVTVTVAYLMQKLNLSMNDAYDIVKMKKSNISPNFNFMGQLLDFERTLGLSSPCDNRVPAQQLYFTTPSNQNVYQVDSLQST
In test [5] the target is Voltage-gated potassium channel subunit beta-2 (Rattus norvegicus) (UniProt P62483). Briefly: inhibitors of rat Kvbeta2 reductase activity – biochemical, NADPH fluorescence, primary screen (AID 622;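 active = fluorescence slope higher than the sample average by over 3 SD, cut at about -0.22 in these data, passing the limit was not always enough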;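 also: slope of raw intensity against log time taken from 70 to 1610 s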). Conditions: recombinant KvBeta, 4-cyanobenzaldehyde reduction, at 10 µM, stronger effect = higher value.
Voltage-gated potassium channel subunit beta-2 (Rattus norvegicus), sequence (P62483 whole entry, looked up): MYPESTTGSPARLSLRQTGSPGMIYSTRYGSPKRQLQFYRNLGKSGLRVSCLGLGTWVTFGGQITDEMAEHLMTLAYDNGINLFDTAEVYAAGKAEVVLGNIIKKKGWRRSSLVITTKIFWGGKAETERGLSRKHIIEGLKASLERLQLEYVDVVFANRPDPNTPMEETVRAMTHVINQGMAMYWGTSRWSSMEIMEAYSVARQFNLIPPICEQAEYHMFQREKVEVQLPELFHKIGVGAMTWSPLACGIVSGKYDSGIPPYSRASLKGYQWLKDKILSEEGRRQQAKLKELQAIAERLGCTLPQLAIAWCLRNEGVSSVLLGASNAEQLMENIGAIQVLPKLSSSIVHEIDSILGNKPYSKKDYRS
The target is the same in test [6]. Briefly: enhancers of rat Kvbeta2 NADPH turnover – biochemical, NADPH fluorescence, primary screen (AID 623;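 active = NADPH fluorescence slope more negative than the mean of all samples by about 3 SD, 99.7% confidence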;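 also: fluorescence intensity change per second fitted from 20 to 320 s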). As to conditions: Recombinant KvBeta, NADPH fluorescence decrease slope, 10 min; at 10 µM; stronger effect = lower value.
The target in test [7] is Alpha-2C adrenergic receptor (Homo sapiens) (UniProt P18825). The test is described as follows: compounds altering alpha2C-coupled GIRK flux – cell-based, HEK293 alpha2C/GIRK1/2, thallium flux, primary screen (AID 624).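 Also: slope of fluorescence ratio to pre-addition baseline per second over 15 to 24 s.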 As to conditions: thallium flux BTC fluorescence, at 10 µM, actives lie on both sides.
Alpha-2C adrenergic receptor (Homo sapiens), sequence (P18825 whole entry, looked up): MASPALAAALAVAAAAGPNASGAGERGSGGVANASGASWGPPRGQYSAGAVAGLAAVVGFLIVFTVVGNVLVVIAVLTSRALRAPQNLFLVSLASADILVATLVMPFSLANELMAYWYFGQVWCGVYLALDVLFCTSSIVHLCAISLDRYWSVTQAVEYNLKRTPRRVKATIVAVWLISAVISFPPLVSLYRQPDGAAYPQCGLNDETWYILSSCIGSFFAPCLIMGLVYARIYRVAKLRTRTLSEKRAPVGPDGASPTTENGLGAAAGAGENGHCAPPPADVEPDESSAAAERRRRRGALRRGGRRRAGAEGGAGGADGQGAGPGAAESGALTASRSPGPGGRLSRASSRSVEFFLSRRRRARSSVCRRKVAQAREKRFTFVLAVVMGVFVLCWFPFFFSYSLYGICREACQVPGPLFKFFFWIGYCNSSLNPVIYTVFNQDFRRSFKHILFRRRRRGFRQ
Test [8] can be described thus: inhibitors of larval lipid processing in zebrafish, primary screen, whole organism, PED6 fluorescence, gall bladder and intestine (AID 686;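 active = a full or partial loss of lipid-probe fluorescence in the fish gall bladder, intestine or both, judged by eye; inactive = no fluorescence loss, or compound toxic to the fish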;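 also: larvae 5 to 7 days old with five fish per well; signal comes from phospholipase A2 cleavage of quenched PED6 carried via bile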). Conditions: Zebrafish larvae PED6 lipid processing, fluorescence scoring; screened at 20 µM (by protocol). Summed up: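 system = live zebrafish larvae aged 5-7 days, whole organism | probe or stimulus = ingested quenched lipid PED6 at 100 nM | doses = 20 µM single dose | timing = overnight exposure | detection = fluorescence microscopy with visual scoring of gall bladder and intestine | read-out = visual per-well fluorescence inhibition score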

A short description of test [9]: loss of swimming-algae plug formation – whole organism, Chlamydomonas reinhardtii, WT vs cilia-less mutant, absorbance, 96-well, primary screen (AID 463189;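 active = inhibition at or above 50% relative to wild type and mutant plate controls; inactive = inhibition below 50%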;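 also: 0% = wild type cc124 cells in DMSO and 100% = ciliumless bld1 mutant cells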). Conditions: Chlamydomonas reinhardtii gravitaxis, OD600 absorbance, 2 days; at 10 µM; stronger effect = higher value.
[10] abbreviates: measured here: cell density z-score.
[11] abbreviates: measured here: nuclear c-Myc green intensity z-score.
[12] abbreviates: measured here: nuclear pErk red intensity z-score, stronger effect = higher value.

Activity calls are given as the source filed them.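 The calls were made as follows, unless noted: active = fluorescence slope after compound addition differing from the mean of all screened samples at 99.7% confidence, in either direction; inactive = the rest.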

As for `N#Cc1c(-c2ccccc2Cl)cc(C2CC2)nc1N`, the cell count in test [1] was determined as 577. The inhibition (commonly the drop in the measured response relative to a control, in per cent) is -16.2% (inactive) in [1], -31.3% (inactive) in test [2], -2.47% (inactive) in test [4] and -9.3% (inactive) in [9]. In addition, in test [2], the nuclei count worked out at 172%. The z-score was 0.235 in [3] (setting [10]), -0.47 in test [3] (setting [11]) and 0.466 in test [3] (setting [12]). Further, the fluorescence slope in [5] is -0.415 (inactive). Besides, the NADPH fluorescence slope in [6] is -2.4e-05 (inactive). In addition, the slope in [7] is 0.00637 (inactive). Further, in [8], the molecule was classed as inactive.
As for `COc1ccc(-c2nn3c(COc4ccccc4)nnc3s2)cc1OC`, the cell count in test [1] came to 597. In addition, the inhibition was -0.7% (inactive) in test [1], 33.6% (inactive) in test [2], -0.674% (inactive) in [4] and -1.36% (inactive) in test [9]. Also, the nuclei count in test [2] was 96.3%. For the same molecule, the z-score is 1.18 in test [3] (setting [10]), -0.256 in test [3] (setting [11]) and -1 in [3] (setting [12]). The fluorescence slope in test [5] is -0.395 (inactive). Besides, in test [6], the NADPH fluorescence slope is -6e-05 (inactive). Further, the slope in test [7] is 0.00544 (inactive). Further, the outcome in test [8] was inactive.
`CCOC(=O)c1cc(C)n(Cc2cccc(OC)c2OC)c1C`: in test [1], the cell count was found to be 502. Besides, the inhibition in [1] was -9.3% (inactive); in test [2] it was -39.9% (inactive); in test [4], 17% (inactive); in test [9] it was 26.9% (inactive). The molecule also came in with a nuclei count in [2] of 122%. The values for the z-score in test [3] (setting [10]), in [3] (setting [11]) and in test [3] (setting [12]) were 1.01, 0.196 and 0.00488, respectively. In test [5], the fluorescence slope was -0.496 (inactive). In addition, the NADPH fluorescence slope in test [6] was -9.4e-05 (inactive). In addition, the slope in [7] is 0.00511 (inactive). Also, the result in test [8] was inactive.
Turning to `CC(=O)c1c(N)nc2n(c1=O)CCCCC2`, the cell count in test [1] worked out at 354. Moreover, the inhibition in test [1] is -4.7% (inactive); in [2], -5.5% (inactive); in [4], 9.42% (inactive); in test [9], 24.2% (inactive). Besides, the nuclei count in [2] worked out at 162%. In addition, the z-score is 0.366 in test [3] (setting [10]), 0.179 in [3] (setting [11]) and 0.934 in test [3] (setting [12]). For the same molecule, the fluorescence slope in test [5] is -0.392 (inactive). Also, the NADPH fluorescence slope in [6] was -0.000138 (inactive). The slope in test [7] was 0.0044 (inactive). Moreover, the result in [8] was inactive.
With `COc1cc(C2C(C#N)=C(N)Oc3cc(C)n(CCN4CCOCC4)c(=O)c32)cc(OC)c1OC` (configuration not stated), in [1], the cell count was determined as 388. In addition, the inhibition is 4% (inactive) in test [1], -116% (inactive) in test [2], -4.7% (inactive) in test [4] and -6.44% (inactive) in test [9]. The same molecule registered a nuclei count in [2] of 142%. In addition, the z-score in [3] (setting [10]) is -0.238; in test [3] (setting [11]), -0.479; in test [3] (setting [12]), -0.461. In addition, the fluorescence slope in test [5] is -0.468 (inactive). Besides, the NADPH fluorescence slope in [6] was -4.4e-05 (inactive). Also, the slope in [7] was 0.0078 (inactive). Besides, the outcome in [8] was inactive.
For the molecule `Cc1ccc2c(=O)c(CN(C)C3CCN(C)CC3)c(C)[nH]c2c1C`, in test [1], the cell count is 498. The inhibition in [1] is -21.3% (inactive); in [2], -40.5% (inactive); in [4], 1.12% (inactive); in test [9], 1.23% (inactive). The molecule also returned a nuclei count in [2] of 142%. The z-score in test [3] (setting [10]) was 0.488; in test [3] (setting [11]) it was 0.313; in [3] (setting [12]), -0.364. Further, the fluorescence slope in [5] was -0.491 (inactive). Moreover, the NADPH fluorescence slope in [6] was -4.5e-05 (inactive). Also, the slope in test [7] is 0.00468 (inactive). For the same molecule, in test [8], the molecule was called inactive.
`O=C(Nc1ccc(Cl)cn1)C1CCCN1S(=O)(=O)c1ccccc1` (configuration not stated): the cell count in test [1] stood at 365. The inhibition is 4.7% (inactive) in [1], -101% (inactive) in test [2], 11.3% (inactive) in test [4] and -3.35% (inactive) in [9]. For the same molecule, the nuclei count in test [2] came to 154%. Also, the figures for the z-score in test [3] (setting [10]), in test [3] (setting [11]) and in [3] (setting [12]) were 2.19, 0.087 and -0.0829, respectively. The fluorescence slope in [5] was -0.415 (inactive). In [6], the NADPH fluorescence slope was -4e-05 (inactive). In test [7], the slope is 0.00596 (inactive). In addition, the call in test [8] was inactive.
With `CCCC1C2C(=O)N(c3ccccc3OC)C(=O)C2ON1c1ccccc1` (configuration not stated), the cell count in test [1] stood at 329. Also, the inhibition was -20.4% (inactive) in [1], -107% (inactive) in test [2], 11.3% (inactive) in test [4] and 32.4% (inactive) in test [9]. The molecule also displayed a nuclei count in [2] of 93.8%. Moreover, the z-score in [3] (setting [10]) was 1.11; in [3] (setting [11]), 1.02; in [3] (setting [12]) it was 0.149. Besides, the fluorescence slope in test [5] was -0.536 (inactive). Also, in test [6], the NADPH fluorescence slope is -2.6e-05 (inactive). For the same molecule, the slope in test [7] was 0.00508 (inactive). Moreover, the call in test [8] was inactive.
Turning to `O=C(Oc1ccccc1N1C(=O)CCC1=O)c1ccco1`, the cell count in [1] was 545. The inhibition in [1] is 4.9% (inactive); in test [2] it was -119% (inactive); in [4], 3.5% (inactive); in [9] it was -13.9% (inactive). For the same molecule, the nuclei count in test [2] came to 118%. The z-score in test [3] (setting [10]) is 0.222; in [3] (setting [11]), -0.0545; in [3] (setting [12]) it was 0.413. The fluorescence slope in test [5] is -0.557 (inactive). The NADPH fluorescence slope in test [6] is -6.4e-05 (inactive). For the same molecule, in [7], the slope was 0.0069 (inactive). In addition, the result in test [8] was inactive.
As to `Cc1nn(C)cc1CNC(=O)c1ccc(Br)o1`, the cell count in [1] turned out to be 507. Also, the inhibition in test [1] was -14.6% (inactive); in test [2], -66.6% (inactive); in [4], 10.1% (inactive); in test [9], 0.36% (inactive). For the same molecule, the nuclei count in test [2] was 111%. Besides, the z-score in [3] (setting [10]) was 0.29; in [3] (setting [11]), 0.777; in [3] (setting [12]), -0.409. Moreover, the fluorescence slope in [5] was -0.444 (inactive). Moreover, in test [6], the NADPH fluorescence slope was -3.5e-08 (inactive). Besides, the slope in test [7] is 0.00689 (inactive). Moreover, in [8], the call was inactive.
With `O=C1CC(c2ccco2)CC(O)=C1C=Nc1cc(Cl)ccc1O` (configuration not stated), the cell count in test [1] was 416. In addition, the inhibition in test [1] is -17% (inactive); in test [2], -77.9% (inactive); in test [4], 1.04% (inactive); in [9], 17.7% (inactive). For the same molecule, the nuclei count in [2] came out at 152%. Besides, the results for the z-score in test [3] (setting [10]), in [3] (setting [11]) and in [3] (setting [12]) were -1.18, -0.564 and 1.32, respectively. In test [5], the fluorescence slope was -0.386 (inactive). For the same molecule, the NADPH fluorescence slope in test [6] is -5.2e-05 (inactive). In addition, the slope in [7] is 0.00522 (inactive). For the same molecule, the result in test [8] was inactive.
As for `CC1(C)NC(=O)N(CC(O)COc2ccccc2C(=O)Nc2ccccc2)C1=O` (configuration not stated), in test [1], the cell count was 418. The inhibition is -22.7% (inactive) in test [1], -2.7% (inactive) in test [2], 14% (inactive) in test [4] and 18.8% (inactive) in test [9]. Besides, the nuclei count in test [2] came to 93.5%. Also, the z-score in test [3] (setting [10]) was -0.97; in test [3] (setting [11]), 1.76; in test [3] (setting [12]) it was -1.28. Moreover, the fluorescence slope in test [5] is -0.495 (inactive). The NADPH fluorescence slope in test [6] was -0.000337 (inactive). In addition, in test [7], the slope was 0.00492 (inactive). Moreover, the call in test [8] was inactive.
As to `Cc1ccc(OCC(=O)NCC(=O)n2nc(C)cc2C)cc1`, the cell count in [1] came to 580. The inhibition in test [1] was -8% (inactive); in test [2], 13.1% (inactive); in test [4], -7.01% (inactive); in test [9] it was -1.21% (inactive). The nuclei count in test [2] was found to be 170%. In addition, the results for the z-score in test [3] (setting [10]), in test [3] (setting [11]) and in test [3] (setting [12]) were -0.967, -0.193 and 1.92, respectively. Moreover, the fluorescence slope in test [5] is -0.382 (inactive). Further, the NADPH fluorescence slope in test [6] is -2.8e-05 (inactive). In addition, the slope in test [7] is 0.00489 (inactive). Also, the molecule was classed as inactive in test [8].
Regarding `C=CCSc1nc(C)c(CC=C)c(=O)[nH]1`, the cell count in test [1] was 482. The inhibition in test [1] is -4.7% (inactive); in [2], -71.1% (inactive); in [4], 11.9% (inactive); in test [9] it was 31.6% (inactive). This molecule also returned a nuclei count in [2] of 87.6%. In addition, the values for the z-score in test [3] (setting [10]), in test [3] (setting [11]) and in test [3] (setting [12]) were 0.711, -0.59 and 0.352, respectively. Besides, the fluorescence slope in test [5] is -0.472 (inactive). In addition, the NADPH fluorescence slope in test [6] is -1.2e-06 (inactive). Moreover, the slope in test [7] was 0.00783 (inactive). The outcome in [8] was inactive.
